Measured values taken from ChEMBL document CHEMBL2146456, “Identification and characterization of GABA(A) receptor modulatory diterpenes from Biota orientalis that decrease locomotor activity in mice” (J Nat Prod, 2011).

Tests used:
Assay type in all cases: cell-based
[1] = Allosteric modulation of gamma-aminobutyric acid receptor A alpha1beta2gamma2S expressed in Xenopus oocytes assessed as potentiation of GABA-mediated chloride current by voltage clamp analysis; conditions: Oocyte
Outline: (§1)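 Oocytes were injected with α1β2γ2S, α1β3γ2S, α2β2γ2S, α3β2γ2S or α5β2γ2S cRNAs at a 1:1:10 ratio. Two-electrode voltage clamp was run 1–5 days post-injection in HEPES-buffered saline at pH 7.4. Compounds in GABA EC5–10 (3–10 μM) were given by automated fast perfusion: screening at 10 and 100 μM (n = 2), otherwise concentration series. Potentiation = I(GABA+Comp)/IGABA − 1, with nonlinear regression fits.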

Oocyte [2] = experiment: Allosteric modulation of gamma-aminobutyric acid receptor A alpha1beta2gamma2S expressed in Xenopus oocytes assessed as potentiation of GABA-mediated chloride current at 0.1 to 500 uM by voltage clamp analysis relative to control
Outline: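 Two-electrode voltage clamp on Xenopus oocytes injected with α1, β2, γ2S cRNA at a 1:1:10 ratio, recorded on days 1–5 at a holding potential of […]. Bath: 90 mM NaCl, 1 mM KCl, 1 mM MgCl2, 1 mM CaCl2, 5 mM HEPES pH 7.4. Compound was co-applied by fast perfusion with GABA EC5-10 (typically 3–10 μM). Potentiation was calculated as I(GABA+Comp)/IGABA − 1, and concentration-response curves were fitted by nonlinear regression.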

Oocyte [3] = experiment: Allosteric modulation of gamma-aminobutyric acid receptor A alpha1beta2gamma2S expressed in Xenopus oocytes assessed as potentiation of GABA-mediated chloride current at 10 uM by voltage clamp analysis relative to control; outline: as §1
Oocyte [4] = experiment: Allosteric modulation of gamma-aminobutyric acid receptor A alpha1beta2gamma2S expressed in Xenopus oocytes assessed as potentiation of GABA-mediated chloride current at 100 uM by voltage clamp analysis relative to control; outline: as §1

| Compound | EC50 [1] [nM] | Imax (Oocyte [2]) [%] | Imax (Oocyte [3]) [%] | Imax (Oocyte [4]) [%] |
| --- | --- | --- | --- | --- |
| CCc1cc2c(s1)N(C)C(=O)CN=C2c1ccccc1Cl [CLOTIAZEPAM] | 184 | 260 |  |  |
| C=C[C@]1(C)C=C2CC[C@H]3[C@](C)(C=O)[C@@H](O)CC[C@]3(C)[C@H]2CC1 |  |  | 3.8 | 3 |
| Cc1nnc2n1-c1ccc(Cl)cc1C(c1ccccc1Cl)=NC2 [TRIAZOLAM] | 22 | 253 |  |  |
| Cc1ncc2n1-c1ccc(Cl)cc1C(c1ccccc1F)=NC2 [MIDAZOLAM] | 143 | 342 |  |  |
| CC(C)c1c(O)ccc2c1CC[C@H]1C(C)(C)CCC[C@]21C |  |  | -10.6 | -15.1 |
